Entries after “also recorded” stand apart in the source; their conditions may differ. Values belong to the compound of their own block, whether it stands above or below them. * marks the point of attachment. AMC = Cc1cc(=O)oc2cc(N*)ccc12; Boc = CC(C)(C)OC(=O)*
What was measured:
[1] = Nanoparticle characterisation after furin incubation; format: physicochemical; details: 100 μM, furin 1 nmol/U, pH 7.4, 37 °C, 4 h vs before incubation
How it was run: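 The non-radioactive analogue (100 µM) was incubated with furin (1 nmol/U) for 4 h at 37 °C. UV-vis spectra were recorded at room temperature. For TEM (200 kV), carbon-coated copper grids were dipped in the suspension, plunged into liquid nitrogen and freeze-dried. SEM was run on the same mixture. One furin unit releases 1 pmol MCA from Boc-RVRR-MCA per minute at 30 °C.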

[2] = test system: MDA-MB-468 cells; assay: Cell permeability of 1-Cold by fluorescence cell imaging; format: cell-based, human; details: 100 µM, 37 °C, 0.5 h, fluorescence microscopy
How it was run: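 MDA-MB-468 breast adenocarcinoma cells were grown in DMEM with 10% FBS at 37 °C under 5% CO2. Cells (3 × 10^6) were exposed to the test compound (100 µM, 37 °C, 0.5 h) and washed three times with PBS. They were then imaged live on an inverted fluorescence microscope in the DAPI channel, with DIC overlay. The probe emits at 450 nm after intracellular furin-driven condensation.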

[3] = molecular target: T1, furin (Homo sapiens, UniProt P09958); assay: Michaelis-Menten kinetics of furin cleavage; format: biochemical
T1 sequence (P09958 108-595 limits assumed): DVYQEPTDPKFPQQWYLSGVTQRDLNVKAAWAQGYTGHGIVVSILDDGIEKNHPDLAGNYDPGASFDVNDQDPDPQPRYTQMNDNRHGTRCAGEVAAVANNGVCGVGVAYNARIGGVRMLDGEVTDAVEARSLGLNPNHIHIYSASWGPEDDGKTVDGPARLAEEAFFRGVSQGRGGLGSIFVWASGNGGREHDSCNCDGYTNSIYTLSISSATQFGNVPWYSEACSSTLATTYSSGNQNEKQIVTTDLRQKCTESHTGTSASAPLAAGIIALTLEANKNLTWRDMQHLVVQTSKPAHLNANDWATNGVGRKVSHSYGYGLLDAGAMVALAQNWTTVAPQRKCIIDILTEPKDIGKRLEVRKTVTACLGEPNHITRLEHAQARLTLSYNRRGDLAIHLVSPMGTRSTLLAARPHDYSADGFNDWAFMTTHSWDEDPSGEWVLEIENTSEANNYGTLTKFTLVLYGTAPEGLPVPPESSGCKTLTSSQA

[4] = molecular target: T1, furin; assay: Time course HPLC analysis of furin-controlled condensation; format: biochemical; details: 100 µM, 1 nmol/U of furin, 37 °C
How it was run: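 The non-radioactive analogue (100 µM) was incubated with furin (1 nmol/U) at 37 °C. Mixtures were analysed by HPLC eluted with CH3CN and water, each containing 0.1% TFA, against the untreated compound in water.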

[5] = test system: MDA-MB-468 cells; assay: MTT assay; format: cell-based, human; details: for cells survived (MTT): MDA-MB-468
How it was run: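 MDA-MB-468 cells in log phase were seeded at 3 × 10^3 per well and settled 12 h (37 °C, 5% CO2). They were then exposed to the test compound at 25, 50 or 100 µM in medium for 3, 6 or 12 h. MTT (5 mg/mL stock in PBS, pH 7.4) was added for 4 h, and formazan was dissolved in 10% SDS/PBS. Absorbance was read at 570/680 nm. Viability (%) = mean treated absorbance / mean control absorbance × 100.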

[6] = test system: MDA-MB-468 tumor; assay: MicroPET tumor uptake in MDA-MB-468 tumor-bearing nude mice; format: in vivo; details: for tumor uptake of 1: PET, n = 4
How it was run: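 Female BALB/c nude mice (4–8 weeks) received subcutaneous foreleg xenografts of 4 × 10^7 MDA-MB-468 cells in PBS, grown 4–6 weeks. Under isoflurane, mice were randomised to tail-vein dosing: 85 µCi of the 18F probe alone, or the probe plus 20 µmol/kg of its non-radioactive analogue. Ten-minute static PET scans were taken at 10 min to 6 h, reconstructed by 3D OSEM without attenuation or scatter correction. Decay-corrected ROI values were converted assuming 1 g/mL tissue density and divided by administered activity to give %ID/g.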

[7] = test system: MDA-MB-468 cells; assay: Cellular efflux titration; format: cell-based, human; details: 120 min efflux
How it was run: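 MDA-MB-468 cells (1 million per well) were loaded for 1 h at 37 °C with 4 μCi of the 18F probe plus 0, 5, 25 or 50 μM of its non-radioactive analogue. Medium was then refreshed, marking efflux time 0. At 5–120 min the medium was exchanged and the removed medium was γ-counted. Cells were harvested and counted at 120 min to back-calculate total radioactivity at time 0.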

[8] = test system: MDA-MB-468 cells; assay: Cell uptake of 1; format: cell-based, human; details: 30 min; 600,000 MDA-MB-468 cells, 1 µCi of 1; γ-counter
How it was run: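 MDA-MB-468 cells (600,000 per well) were seeded for 6 h. Medium was then replaced with fresh medium carrying 1 µCi of the 18F-labelled probe per well. Cells and medium were harvested at 5, 10, 20, 30, 60 and 90 min, and radioactivity was counted on a γ-counter.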

[9] = Pharmacokinetic study of 1 in mice after i.v. administration; format: in vivo; details: i.v. about 3.0 mCi/kg, n = 5
How it was run: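 Mice received the 18F radiotracer intravenously at about 3.0 mCi/kg. Mean plasma concentration–time profiles were fitted to a two-compartment model, from which t1/2, AUC0-t, CLtot, Vd and Cmax were derived.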

[10] = molecular target: T1, furin; details: 30 °C; ref Bachem; cited from earlier work

Compound: CC(=O)N[C@@H](CCCNC(=N)N)C(=O)N[C@H](C(=O)N[C@@H](CCCNC(=N)N)C(=O)N[C@@H](CCCNC(=N)N)C(=O)N[C@@H](CSSC(C)(C)C)C(=O)N[C@@H](CCCCNC(=O)c1ccc(F)cc1)C(=O)Nc1ccc2nc(C#N)sc2c1)C(C)C [1-Cold]
- UV-vis absorption at 500-700 nm (light scattering, aggregation) [1]: obvious increase of absorption
- cell permeability (intracellular fluorescence) [2]: good cell permeability
- Kcat of furin relative to Boc-RVRR-AMC ([3]; calculated, Figure S10): 35 times
- Kcat/KM of furin relative to Boc-RVRR-AMC ([3]; calculated, Figure S10): 15 times
- binding affinity to furin, fold lower than that of Boc-RVRR-AMC ([3]; from KM values): 2.4 fold
- time in which furin-controlled condensation was accomplished [4]: ≤ 2 h
- cells survived (MTT) ([5]; 25 µM, 3 h): 110%
- cells survived (MTT) ([5]; 25 µM, 12 h): 98%
- cells survived (MTT) ([5]; 50 µM, 3 h): 103%
- cells survived (MTT) ([5]; 50 µM, 12 h): 105%
- cells survived (MTT) ([5]; 100 µM, 3 h): 87%
- cells survived (MTT) ([5]; 100 µM, 12 h): 68%
- cytotoxicity to MDA-MB-468 cells (MTT), in words ([5]; up to 12 h (abstract: 50 µM)): did not impose cytotoxicity; also recorded: nontoxic

- tumor uptake ratio (Co-injected/1 alone) ([6]; 10 min p.i.): 2.5
- tumor uptake of 1 ([6]; 10 min p.i., 85 µCi 1 alone): 1.02 ± 0.19 % ID/g
- tumor uptake of 1 ([6]; 10 min p.i., co-injected 85 µCi 1 + 20 µmol/kg 1-Cold): 2.52 ± 0.95 % ID/g
- tumor uptake ratio (Co-injected/1 alone) ([6]; 30 min p.i.): 3.6
- tumor uptake of 1 ([6]; 30 min p.i., 85 µCi 1 alone): 1.12 ± 0.08 % ID/g
- tumor uptake of 1 ([6]; 30 min p.i., co-injected 85 µCi 1 + 20 µmol/kg 1-Cold): 4.08 ± 0.48 % ID/g
- tumor uptake ratio (Co-injected/1 alone) ([6]; 60 min p.i.): 6.4
- tumor uptake of 1 ([6]; 60 min p.i., 85 µCi 1 alone): 0.52 ± 0.18 % ID/g
- tumor uptake of 1 ([6]; 60 min p.i., co-injected 85 µCi 1 + 20 µmol/kg 1-Cold): 3.31 ± 1.22 % ID/g
- tumor uptake ratio (Co-injected/1 alone) ([6]; 120 min p.i.): 7.9
- tumor uptake of 1 ([6]; 120 min p.i., co-injected 85 µCi 1 + 20 µmol/kg 1-Cold): 2.27 ± 1.86 % ID/g
- tumor uptake of 1 ([6]; 240 min p.i., 85 µCi 1 alone): 0.19 ± 0.03 % ID/g
- tumor uptake of 1 ([6]; 240 min p.i., co-injected 85 µCi 1 + 20 µmol/kg 1-Cold): 1.55 ± 1.75 % ID/g
- tumor uptake ratio (Co-injected/1 alone) ([6]; 360 min p.i.): 6.5
- tumor uptake of 1 ([6]; 360 min p.i., 85 µCi 1 alone): 0.19 ± 0.05 % ID/g
- tumor uptake of 1 ([6]; 360 min p.i., co-injected 85 µCi 1 + 20 µmol/kg 1-Cold): 1.28 ± 1.07 % ID/g
- initial radioactivity retained after cell efflux ([7]; 4 μCi of 1 alone, 1 h pre-incubation 37 °C, 1 million cells): 13.1 ± 1.2%
- initial radioactivity retained after cell efflux ([7]; 4 μCi of 1 co-incubated with 5 μM 1-Cold): 20.3 ± 4.2%
- initial radioactivity retained after cell efflux ([7]; 4 μCi of 1 co-incubated with 25 μM 1-Cold): 28.5 ± 1.4%
- initial radioactivity retained after cell efflux ([7]; 4 μCi of 1 co-incubated with 50 μM 1-Cold): 32.1 ± 0.9%
- cellular uptake (plateau) [8]: 20.4 % of total radioactivity
- Cmax [9]: 7.471 mCi L^-1
- mean AUC0-t [9]: 452.2 min mCi L^-1
Compound: Acetyl-Arg-Val-Arg-Arg-Cys(StBu)-Lys(^18F-FB)-CBT [compound 1]

Compound: Boc-RVRR-{AMC} [Boc-RVRR-AMC]
- speed of furin cleavage of commercial substrate [10]: 1 pmol/U per min
